ChEMBL document CHEMBL1153760, “Identification and structure-activity relationships of chromene-derived selective estrogen receptor modulators for treatment of postmenopausal symptoms” (J Med Chem, 2009)
The source made the active and inactive calls. The rule behind the calls is not given here.

Key:
[1] = AUC in rat at 10 mg/kg, po administered as single dose by LC-MS/MS analysis; assay type: ADME, organism-based; parameters: dose 10 mg/kg, route oral; conditions: plasma
Procedure, shortened: (§1)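 Single-dose rat pharmacokinetics. IV dosing at 1-3 mg/kg as a solution in 10% β-cyclodextrin; oral gavage at 10 mg/kg as a uniform suspension in 0.5% methylcellulose. Blood (0.5 mL) collected into heparinized tubes by orbital sinus puncture after dosing. Plasma extracted into acetonitrile with an internal standard and analysed by LC-MS-MS against standards to obtain PK parameters.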

Estrogen receptor [2] = target: T1, Estrogen receptor (Homo sapiens, UniProt P03372); assay: Antagonist activity at estrogen receptor in human Ishikawa cells assessed as 17-beta-estradiol-induced alkaline phosphatase activity after 3 days by chemiluminescence assay; assay type: functional, cell-based
T1 sequence (P03372 whole entry): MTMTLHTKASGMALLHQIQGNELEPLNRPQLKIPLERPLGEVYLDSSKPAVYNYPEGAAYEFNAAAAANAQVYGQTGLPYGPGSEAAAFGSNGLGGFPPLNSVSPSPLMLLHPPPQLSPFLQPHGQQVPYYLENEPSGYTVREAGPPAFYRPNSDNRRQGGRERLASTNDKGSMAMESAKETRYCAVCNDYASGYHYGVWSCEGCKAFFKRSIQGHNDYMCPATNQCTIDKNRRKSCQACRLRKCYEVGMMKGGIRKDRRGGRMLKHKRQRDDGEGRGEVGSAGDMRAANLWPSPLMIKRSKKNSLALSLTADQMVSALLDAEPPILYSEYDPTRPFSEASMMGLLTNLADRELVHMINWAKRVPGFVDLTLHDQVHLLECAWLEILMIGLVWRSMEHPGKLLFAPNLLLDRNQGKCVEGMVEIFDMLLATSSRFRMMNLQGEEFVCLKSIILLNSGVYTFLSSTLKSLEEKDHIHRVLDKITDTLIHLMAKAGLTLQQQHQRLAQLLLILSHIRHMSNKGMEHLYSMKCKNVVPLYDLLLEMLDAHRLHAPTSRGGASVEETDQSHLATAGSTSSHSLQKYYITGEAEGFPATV

[3] = Oral bioavailability in rat at 10 mg/kg administered as single dose by LC-MS/MS analysis; assay type: ADME, organism-based; conditions: in vivo; procedure, shortened: as §1
[4] = Tmax in rat at 10 mg/kg, po administered as single dose by LC-MS/MS analysis; assay type: ADME, organism-based; parameters: dose 10 mg/kg, route oral; conditions: in vivo; procedure, shortened: as §1
Estrogen receptor [5] = target: T1, Estrogen receptor; assay: Displacement of radiolabeled estrogen from estrogen receptor alpha by scintillation counting
[6] = Half life in rat at 10 mg/kg, po administered as single dose by LC-MS/MS analysis; assay type: ADME, organism-based; parameters: dose 10 mg/kg, route oral; conditions: in vivo; procedure, shortened: as §1
Rattus norvegicus [7] = species on record: Rattus norvegicus; assay: animal or person; assay type: functional; conditions: Uterus, 72 h, route oral
[8] = Cmax in rats after 10 mg/kg oral dose; assay type: ADME, organism-based; parameters: dose 10 mg/kg, route oral; conditions: rat, in vivo; procedure, shortened: as §1
Estrogen receptor beta = Estrogen receptor beta (Homo sapiens, UniProt Q92731); assay: Inhibition of fluormone ES2 binding to estrogen receptor beta after 1 hr by fluorescence polarization assay
Estrogen receptor beta, sequence (Q92731 whole entry): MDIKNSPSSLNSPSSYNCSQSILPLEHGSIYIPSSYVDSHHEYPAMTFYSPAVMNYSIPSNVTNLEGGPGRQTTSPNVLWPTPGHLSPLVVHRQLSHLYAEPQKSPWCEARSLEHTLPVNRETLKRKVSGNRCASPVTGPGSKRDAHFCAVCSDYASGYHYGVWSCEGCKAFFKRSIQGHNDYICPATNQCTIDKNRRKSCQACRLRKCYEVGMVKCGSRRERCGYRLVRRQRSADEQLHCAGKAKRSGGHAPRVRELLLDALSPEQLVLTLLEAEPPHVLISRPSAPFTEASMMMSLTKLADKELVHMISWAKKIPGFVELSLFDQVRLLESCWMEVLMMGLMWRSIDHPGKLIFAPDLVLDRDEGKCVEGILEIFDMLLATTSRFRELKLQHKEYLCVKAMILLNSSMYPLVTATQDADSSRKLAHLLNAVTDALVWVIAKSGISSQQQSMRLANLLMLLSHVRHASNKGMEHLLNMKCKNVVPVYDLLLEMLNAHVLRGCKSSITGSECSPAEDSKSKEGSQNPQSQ

Rattus norvegicus [9] = assay: Uterotropic activity in rat assessed as stimulation of estrone-induced uterine weight at 1 mg/kg, po QD after 3 days; assay type: functional; conditions: Uterus, 72 h
Rattus norvegicus [10] = assay: Estrogenic activity in ovariectomized rat assessed as minor increase in uterine epithelial thickness at 1 mg/kg, po administered daily measured after 6 week by immunohistochemical analysis; assay type: functional, organism-based; parameters: dose 1 mg/kg
Rattus norvegicus [11] = assay: Decrease in bone resorption in ovariectomized rat assessed as decrease in urine deoxypyridinoline level at 1 mg/kg, po administered daily measured after 6 weeks; assay type: functional, organism-based; parameters: dose 1 mg/kg
Procedure, shortened: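 Adult (>6 months) female rats, housed singly on a casein-based diet, ovariectomized under sterile conditions and anesthesia; 6-14 per group. From 24 h after surgery, daily oral gavage of an aqueous suspension in 0.5% Methocel for 2 or 6 weeks. […] Urine deoxypyridinoline measured as bone-resorption marker.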

Rattus norvegicus [12] = assay: Effect on bone turnover in ovariectomized rat assessed as prevention of tibial bone density at 1 mg/kg, po administered daily measured after 6 weeks by ex vivo peripheral quantitative computerized tomography; assay type: functional, organism-based; parameters: dose 1 mg/kg
Rattus norvegicus [13] = assay: Increase in vaginal secretion in ovariectomized rat at 1 mg/kg, po administered daily measured after 2 weeks […]; assay type: functional, organism-based; parameters: dose 1 mg/kg
Procedure, shortened: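 Ovariectomized adult female rats dosed daily by oral gavage (0.5% Methocel suspension) for 2 or 6 weeks from 24 h after surgery. Vaginal fluid collected with a cotton swab and its absolute weight determined per animal.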

Oc1ccc2c(c1)O[C@H](c1ccc(OCCN3CCCCC3)cc1)C1=C2CCOc2ccccc21
AUC [1]: 1130 ng·h/mL | IC50 (Estrogen receptor [2]): 259 nM | bioavailability [3]: 9% | Tmax [4]: 4.8 h | IC50 (Estrogen receptor [5]): 100 nM | half-life [6]: 5.28 h | inhibition in vivo at 1 mg/kg (Rattus norvegicus [7]): 5% | Cmax [8]: 30 ng/mL | IC50 (Estrogen receptor beta): 200 nM

Oc1ccc2c(c1)OC(c1ccc(OCCN3CCCCC3)cc1)C1=C2CCCOc2cc(O)ccc21 (single isomer, unassigned; (+))
IC50 (Estrogen receptor [2]): 121 nM | IC50 (Estrogen receptor [5]): 23 nM | inhibition in vivo at 1 mg/kg (Rattus norvegicus [7]): 33% | IC50 (Estrogen receptor beta): 77 nM

CN(C)CCOc1ccc([C@@H]2Oc3cc(O)ccc3C3=C2c2ccc(O)cc2OCC3)cc1
IC50 (Estrogen receptor [2]): 405 nM | IC50 (Estrogen receptor [5]): 11 nM | inhibition in vivo at 1 mg/kg (Rattus norvegicus [7]): 0% | stimulation at 1 mg/kg (Rattus norvegicus [9]): 100% | IC50 (Estrogen receptor beta): 12 nM

Oc1ccc2c(c1)O[C@@H](c1ccc(OCCN3CCCCC3)cc1)C1=C2CCOc2cc(O)ccc21
IC50 (Estrogen receptor [2]): 32 nM | IC50 (Estrogen receptor [5]): 3.4 nM | inhibition in vivo at 1 mg/kg (Rattus norvegicus [7]): 88% | IC50 (Estrogen receptor beta): 16 nM

CCN(CC)CCOc1ccc([C@H]2Oc3cc(F)ccc3C3=C2c2ccc(O)cc2OCC3)cc1
IC50 (Estrogen receptor [2]): 113 nM | IC50 (Estrogen receptor [5]): 5 nM | inhibition in vivo at 1 mg/kg (Rattus norvegicus [7]): 80% | IC50 (Estrogen receptor beta): 108 nM

CC(C)N(CCOc1ccc([C@H]2Oc3cc(O)ccc3C3=C2c2ccc(O)cc2OCC3)cc1)C(C)C
IC50 (Estrogen receptor [2]): 287 nM | IC50 (Estrogen receptor [5]): 5.4 nM | inhibition in vivo at 1 mg/kg (Rattus norvegicus [7]): 30% | IC50 (Estrogen receptor beta): 20 nM

CC/C(=C(\c1ccccc1)c1ccc(OCCN(C)C)cc1)c1ccccc1 [TAMOXIFEN]
inhibition in vivo at 1 mg/kg (Rattus norvegicus [7]): 0% | stimulation at 1 mg/kg (Rattus norvegicus [9]): 109%

O=C1CCC(=O)N1CCCOc1ccc([C@@H]2Oc3cc(O)ccc3C3=C2c2ccc(O)cc2OCC3)cc1
IC50 (Estrogen receptor [2]): > 10000 nM | IC50 (Estrogen receptor [5]): 41 nM | inhibition in vivo at 1 mg/kg (Rattus norvegicus [7]): 0% | IC50 (Estrogen receptor beta): 5.68 nM

CN(C)CCOc1ccc([C@@H]2Oc3cc(O)ccc3C3=C2c2ccccc2OCC3)cc1
IC50 (Estrogen receptor [2]): 158 nM | IC50 (Estrogen receptor [5]): 11.1 nM | inhibition in vivo at 1 mg/kg (Rattus norvegicus [7]): 20% | IC50 (Estrogen receptor beta): 30 nM

O=C(c1ccc(OCCN2CCCCC2)cc1)c1c(-c2ccc(O)cc2)sc2cc(O)ccc12 [RALOXIFENE]
Activity (Rattus norvegicus [10]): Active | Activity (Rattus norvegicus [11]): Active | inhibition in vivo at 1 mg/kg (Rattus norvegicus [7]): 105% | Activity (Rattus norvegicus [12]): Active | Activity (Rattus norvegicus [13]): inactive

Oc1ccc2c(c1)OCCC1=C2[C@H](c2ccc(OCCN3CCCCCC3)cc2)Oc2ccccc21
IC50 (Estrogen receptor [2]): 68 nM | IC50 (Estrogen receptor [5]): 4.5 nM | inhibition in vivo at 1 mg/kg (Rattus norvegicus [7]): 28% | IC50 (Estrogen receptor beta): 22 nM

CC(C)N(CCOc1ccc([C@@H]2Oc3cc(O)ccc3C3=C2c2ccc(O)cc2OCC3)cc1)C(C)C
IC50 (Estrogen receptor [2]): 35 nM | IC50 (Estrogen receptor [5]): 5.6 nM | inhibition in vivo at 1 mg/kg (Rattus norvegicus [7]): 30% | stimulation at 1 mg/kg (Rattus norvegicus [9]): 80% | IC50 (Estrogen receptor beta): 18.5 nM

Oc1ccc2c(c1)OC(c1ccc(OCCN3CCCCC3)cc1)C1=C2CCOc2cc(O)ccc21 (stereo not drawn)
IC50 (Estrogen receptor [2]): 8 nM | IC50 (Estrogen receptor [5]): 13 nM | inhibition in vivo at 1 mg/kg (Rattus norvegicus [7]): 77% | IC50 (Estrogen receptor beta): 31 nM

COc1ccc2c(c1)OCCC1=C2[C@H](c2ccc(OCCN3CCCCC3)cc2)Oc2cc(O)ccc21
IC50 (Estrogen receptor [2]): 150 nM | IC50 (Estrogen receptor [5]): 4.2 nM | inhibition in vivo at 1 mg/kg (Rattus norvegicus [7]): 20% | IC50 (Estrogen receptor beta): 24 nM

COc1ccc2c(c1)O[C@@H](c1ccc(OCCN3CCCCC3)cc1)C1=C2CCOc2cc(O)ccc21
IC50 (Estrogen receptor [2]): 25.9 nM | IC50 (Estrogen receptor [5]): 6.3 nM | inhibition in vivo at 1 mg/kg (Rattus norvegicus [7]): 12% | IC50 (Estrogen receptor beta): 63 nM

Oc1ccc2c(c1)O[C@H](c1ccc(OCCN3CCOCC3)cc1)C1=C2CCOc2cc(O)ccc21
IC50 (Estrogen receptor [2]): 43 nM | IC50 (Estrogen receptor [5]): 1.6 nM | inhibition in vivo at 1 mg/kg (Rattus norvegicus [7]): 40% | IC50 (Estrogen receptor beta): 35 nM

Oc1ccc2c(c1)O[C@@H](c1ccc(OCCN3CCCC3)cc1)C1=C2CCOc2cc(O)ccc21
IC50 (Estrogen receptor [2]): 165 nM | IC50 (Estrogen receptor [5]): 2.5 nM | inhibition in vivo at 1 mg/kg (Rattus norvegicus [7]): 20% | IC50 (Estrogen receptor beta): 8.7 nM

Oc1ccc2c(c1)OCCC1=C2[C@H](c2ccc(OCCN3CCCCCC3)cc2)Oc2cc(F)ccc21
IC50 (Estrogen receptor [2]): 161 nM | IC50 (Estrogen receptor [5]): 5 nM | inhibition in vivo at 1 mg/kg (Rattus norvegicus [7]): 33% | IC50 (Estrogen receptor beta): 31 nM
